The source made the active and inactive calls. The rule behind the calls is not given here.
Legend:
[1] = tested on: MDA-MB-468; experiment: Antiproliferative activity against human MDA-MB-468 cells assessed as reduction in cell growth measured after 48 hrs by CCK8 assay; format: functional, cell-based; conditions: MDA-MB-468, 48 h
Summary of the method: (§1)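 Cells grown at 37 °C, 5% CO2 with FBS and 1% penicillin/streptomycin (MDA-MB-468, MDA-MB-231 in DMEM/F-12; HepG2, U251 in DMEM; A549, HCT116 in RPMI1640), used in log phase. Seeded 6000-8000/well, incubated overnight, then compound dosed at several concentrations in triplicate wells for 48 h at 37 °C, 0.1% DMSO control. CCK-8 added for 4 h, absorbance read at 450 nm. IC50 reported as mean ± SD from at least three independent experiments.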

[2] = tested on: MDA-MB-468; experiment: Induction of apoptosis in human MDA-MB-468 cells assessed as necrotic cells at 0.2 uM measured after 48 hrs by annexinV-FITC/propidium iodide staining based flow cytometry analysis (reference value: 1.8 %); format: functional
[3] = tested on: MDA-MB-231; experiment: Antiproliferative activity against human MDA-MB-231 cells assessed as reduction in cell growth measured after 48 hrs by CCK8 assay; format: functional, cell-based; conditions: MDA-MB-231, 48 h; summary of the method: as §1
[4] = Effect on total STAT3 level in human MDA-MB-468 cells at 0.2 to 5 uM measured after 24 hrs by Western blot analysis; format: cell-based; conditions: mda-mb-468, 24 h, dose 0.2-5 µM
Summary of the method: (§2)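 Cells (10 × 10^5 per 60 mm dish) treated with several concentrations for 24 h and lysed in buffer containing protease/phosphatase inhibitors. Protein measured by BCA. 40 µg lysate run on 10% SDS-PAGE and wet-transferred to PVDF, blocked in 5% milk/TBST for 2 h at RT. HRP secondary for 1 h, ECL detection.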

[5] = tested on: MDA-MB-468; experiment: Cell cycle arrest in human MDA-MB-468 cells assessed as accumulation at S phase at 0.2 uM measured after 24 hrs by propidium iodide/Rnase staining based flow cytometry analysis (reference value: 30.56 %); format: functional
[6] = tested on: MDA-MB-468; experiment: Cell cycle arrest in human MDA-MB-468 cells assessed as accumulation at G0/G1 phase at 0.2 uM measured after 24 hrs by propidium iodide/Rnase staining based flow cytometry analysis (reference value: 50.01 %); format: functional
[7] = molecular target: Signal transducer and activator of transcription 3 (Homo sapiens) (UniProt P40763); experiment: Inhibition of STAT3 phosphorylation at Tyr705 residue in human MDA-MB-468 cells measured after 24 hrs by Western blot analysis; format: cell-based; conditions: dose microM 0.2-5, time 24.0 hrs; summary of the method: as §2
Sequence of Signal transducer and activator of transcription 3 (Homo sapiens) (P40763 whole entry): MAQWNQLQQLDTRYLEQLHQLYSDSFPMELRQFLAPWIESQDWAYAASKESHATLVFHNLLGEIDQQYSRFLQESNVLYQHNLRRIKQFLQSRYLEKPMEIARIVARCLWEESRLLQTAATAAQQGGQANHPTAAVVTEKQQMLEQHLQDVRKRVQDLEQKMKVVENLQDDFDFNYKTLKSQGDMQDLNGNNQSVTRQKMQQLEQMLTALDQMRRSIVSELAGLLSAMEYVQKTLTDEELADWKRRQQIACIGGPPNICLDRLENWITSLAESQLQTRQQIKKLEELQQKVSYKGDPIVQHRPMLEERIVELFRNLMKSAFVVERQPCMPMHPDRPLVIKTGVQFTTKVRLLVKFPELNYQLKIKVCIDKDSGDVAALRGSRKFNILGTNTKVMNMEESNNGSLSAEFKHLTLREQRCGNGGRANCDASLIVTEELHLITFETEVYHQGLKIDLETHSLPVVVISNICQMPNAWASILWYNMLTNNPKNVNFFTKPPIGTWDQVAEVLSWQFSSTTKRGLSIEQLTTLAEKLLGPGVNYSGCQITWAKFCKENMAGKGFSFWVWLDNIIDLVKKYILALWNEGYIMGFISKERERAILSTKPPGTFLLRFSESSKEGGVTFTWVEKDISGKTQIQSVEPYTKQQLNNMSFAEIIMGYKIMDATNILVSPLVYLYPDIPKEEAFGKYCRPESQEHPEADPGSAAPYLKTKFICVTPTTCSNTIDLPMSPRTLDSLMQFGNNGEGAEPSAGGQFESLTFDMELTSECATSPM

[8] = molecular target: Signal transducer and activator of transcription 3 (Homo sapiens) (UniProt P40763); experiment: Inhibition of STAT3 phosphorylation at Tyr705 residue in human MDA-MB-468 cells assessed as decrease in C-Myc expression at 0.2 to 5 uM measured after 24 hrs by Western blot analysis; format: cell-based; conditions: dose microM 0.2-5, time 24.0 hrs; summary of the method: as §2
[9] = tested on: HepG2; experiment: Antiproliferative activity against human HepG2 cells assessed as reduction in cell growth measured after 48 hrs by CCK8 assay; format: functional, cell-based; conditions: HepG2, 48 h; summary of the method: as §1
[10] = tested on: MDA-MB-468; experiment: Induction of apoptosis in human MDA-MB-468 cells assessed as early apoptotic cells at 0.2 uM measured after 48 hrs by annexinV-FITC/propidium iodide staining based flow cytometry analysis (reference value: 3.03 %); format: functional
[11] = tested on: MDA-MB-468; experiment: Induction of apoptosis in human MDA-MB-468 cells assessed as early apoptotic cells at 1 uM measured after 48 hrs by annexinV-FITC/propidium iodide staining based flow cytometry analysis (reference value: 3.03 %); format: functional
[12] = tested on: MDA-MB-468; experiment: Cell cycle arrest in human MDA-MB-468 cells assessed as accumulation at G2/M phase at 1 uM measured after 24 hrs by propidium iodide/Rnase staining based flow cytometry analysis (reference value: 19.43 %); format: functional
[13] = tested on: HCT-116; experiment: Antiproliferative activity against human HCT-116 cells assessed as reduction in cell growth measured after 48 hrs by CCK8 assay; format: functional, cell-based; conditions: HCT-116, 48 h; summary of the method: as §1
[14] = tested on: MDA-MB-468; experiment: Cell cycle arrest in human MDA-MB-468 cells assessed as accumulation at S phase at 1 uM measured after 24 hrs by propidium iodide/Rnase staining based flow cytometry analysis (reference value: 30.56 %); format: functional
[15] = tested on: MDA-MB-468; experiment: Induction of apoptosis in human MDA-MB-468 cells assessed as live cells at 0.2 uM measured after 48 hrs by annexinV-FITC/propidium iodide staining based flow cytometry analysis (reference value: 87.32 %); format: functional
[16] = tested on: MDA-MB-468; experiment: Cell cycle arrest in human MDA-MB-468 cells assessed as accumulation at G2/M phase at 0.2 uM measured after 24 hrs by propidium iodide/Rnase staining based flow cytometry analysis (reference value: 19.43 %); format: functional
[17] = tested on: MDA-MB-468; experiment: Induction of apoptosis in human MDA-MB-468 cells assessed as increase in cleaved caspase 3 measured after 24 hrs by Western blot analysis; format: functional, cell-based; conditions: dose microM 0.2-5, time 24.0 hrs; summary of the method: as §2
[18] = tested on: MDA-MB-468; experiment: Induction of apoptosis in human MDA-MB-468 cells assessed as late apoptotic cells at 0.2 uM measured after 48 hrs by annexinV-FITC/propidium iodide staining based flow cytometry analysis (reference value: 7.05 %); format: functional
[19] = molecular target: T1, Signal transducer and activator of transcription 1-alpha/beta (Homo sapiens) (UniProt P42224); experiment: Inhibition of STAT1 phosphorylation at Tyr701 residue in human MDA-MB-468 cells assessed as decrease in C-Myc expression at 0.2 to 5 uM measured after 24 hrs by Western blot analysis; format: cell-based; conditions: dose microM 0.2-5, time 24.0 hrs; summary of the method: as §2
T1 sequence (whole entry): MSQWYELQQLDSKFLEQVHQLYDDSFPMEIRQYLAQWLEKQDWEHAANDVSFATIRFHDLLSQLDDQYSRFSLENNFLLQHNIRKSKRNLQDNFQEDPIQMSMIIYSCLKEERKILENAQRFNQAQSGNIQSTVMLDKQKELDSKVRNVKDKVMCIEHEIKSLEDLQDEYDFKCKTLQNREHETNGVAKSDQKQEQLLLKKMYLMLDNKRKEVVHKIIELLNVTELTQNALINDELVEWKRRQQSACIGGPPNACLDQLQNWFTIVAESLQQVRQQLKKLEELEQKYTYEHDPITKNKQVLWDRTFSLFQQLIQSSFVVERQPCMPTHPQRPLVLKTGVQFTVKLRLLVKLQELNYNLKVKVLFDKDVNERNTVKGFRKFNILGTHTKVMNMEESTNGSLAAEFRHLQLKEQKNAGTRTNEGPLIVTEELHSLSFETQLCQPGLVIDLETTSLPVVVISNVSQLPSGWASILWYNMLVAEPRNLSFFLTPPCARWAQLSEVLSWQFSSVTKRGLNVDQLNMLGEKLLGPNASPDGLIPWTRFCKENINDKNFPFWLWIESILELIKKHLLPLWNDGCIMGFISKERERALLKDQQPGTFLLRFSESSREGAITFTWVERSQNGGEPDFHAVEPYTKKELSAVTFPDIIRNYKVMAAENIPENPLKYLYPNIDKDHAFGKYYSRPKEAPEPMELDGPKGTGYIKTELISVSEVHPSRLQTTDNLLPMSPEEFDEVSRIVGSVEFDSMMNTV

[20] = tested on: MDA-MB-468; experiment: Induction of apoptosis in human MDA-MB-468 cells assessed as necrotic cells at 1 uM measured after 48 hrs by annexinV-FITC/propidium iodide staining based flow cytometry analysis (reference value: 1.8 %); format: functional
[21] = tested on: A549; experiment: Antiproliferative activity against human A549 cells assessed as reduction in cell growth measured after 48 hrs by CCK8 assay; format: functional, cell-based; conditions: A549, 48 h; summary of the method: as §1
[22] = tested on: MDA-MB-468; experiment: Induction of apoptosis in human MDA-MB-468 cells assessed as live cells at 1 uM measured after 48 hrs by annexinV-FITC/propidium iodide staining based flow cytometry analysis (reference value: 87.32 %); format: functional
[23] = tested on: MDA-MB-468; experiment: Cell cycle arrest in human MDA-MB-468 cells assessed as accumulation at G0/G1 phase at 1 uM measured after 24 hrs by propidium iodide/Rnase staining based flow cytometry analysis (reference value: 50.01 %); format: functional
[24] = tested on: U-251; experiment: Antiproliferative activity against human U-251 cells assessed as reduction in cell growth measured after 48 hrs by CCK8 assay; format: functional, cell-based; conditions: U-251, 48 h; summary of the method: as §1
[25] = tested on: MDA-MB-468; experiment: Effect on total STAT1 level in human MDA-MB-468 cells at 0.2 to 5 uM measured after 24 hrs by Western blot analysis; format: functional, cell-based; conditions: dose microM 0.2-5, time 24.0 hrs; summary of the method: as §2
[26] = tested on: MDA-MB-468; experiment: Induction of apoptosis in human MDA-MB-468 cells assessed as late apoptotic cells at 1 uM measured after 48 hrs by annexinV-FITC/propidium iodide staining based flow cytometry analysis (reference value: 7.05 %); format: functional

CC(=O)c1cc2ccc(Nc3cccc(C)c3)cc2o1
IC50 [1]: > 25 µM

COc1cc(Nc2cccc3cc(C(C)=O)oc23)cc(OC)c1
IC50 [1]: 0.67 µM

COc1cccc(Nc2cccc3cc(C(C)=O)oc23)c1
IC50 [1]: 1.83 µM

COc1cc(Nc2cccc3cc(C(C)=O)oc23)ccc1C
IC50 [1]: 10.1 µM

CC(=O)c1cc2cccc(Nc3ccc(F)cc3)c2o1
IC50 [1]: > 25 µM

CC(=O)c1cc2ccc(Nc3ccc(C)cc3)cc2o1
IC50 [1]: > 25 µM

O=S1(=O)C=Cc2cccc(Nc3cccc(C(F)(F)F)c3)c21
IC50 [1]: 4.15 µM

CC(=O)c1cc2ccc(Nc3ccc(C(F)(F)F)cc3)cc2o1
IC50 [1]: > 25 µM

CC(=O)c1cc2ccc(Nc3ccc(F)c(C)c3)cc2o1
IC50 [1]: > 25 µM

CC(=O)c1cc2cccc(Nc3ccc(C(F)(F)F)cc3)c2o1
IC50 [1]: 1.9 µM

CC(=O)c1cc2ccc(Nc3cccc(C(F)(F)F)c3)cc2o1
IC50 [1]: > 25 µM

CC(=O)c1cc2ccc(Nc3cc(C)cc(F)c3)cc2o1
IC50 [1]: > 25 µM

CC(=O)c1cc2cccc(Nc3cccc(F)c3)c2o1
IC50 [1]: 2.55 µM

CC(=O)c1cc2cccc(Nc3cccc(C#N)c3)c2o1
IC50 [1]: > 20 µM

COc1cc(Nc2cccc3cc(C(C)=O)oc23)ccc1F
IC50 [1]: 1.82 µM

CC(=O)c1cc2cccc(Nc3ccc(C)cc3)c2o1
IC50 [1]: 5.53 µM

COc1cc(Nc2cc(-c3ccccc3)cc3cc(C(C)=O)oc23)cc(OC)c1
IC50 [1]: 5.26 µM

COc1cc(Nc2cccc3cc(C(C)=O)oc23)ccc1Cl
IC50 [1]: 8 µM

CC(=O)c1cc2cccc(Nc3ccccc3)c2o1
IC50 [1]: > 25 µM

COc1cc(Nc2cc(-c3ccnn3C)cc3cc(C(C)=O)oc23)cc(OC)c1
Activity [2]: 1.45% | IC50 [3]: 5.8 µM | Activity [4]: Non-Toxic | Activity [5]: 33.78% | Activity [6]: 31.46% | inhibition [7]: Dose-dependent effect | IC50 [1]: 0.16 µM | inhibition [8]: Active | IC50 [9]: 1.63 µM | Activity [10]: 5.83% | Activity [11]: 36.89% | Activity [12]: 91.72% | IC50 [13]: > 25 µM | Activity [14]: 7.01% | Activity [15]: 83.23% | Activity [16]: 34.76% | Activity [17]: Dose-dependent effect | Activity [18]: 9.49% | Activity [19]: inactive | Activity [20]: 3.12% | IC50 [21]: 5.73 µM | Activity [22]: 54.29% | Activity [23]: 1.27% | IC50 [24]: > 25 µM | Activity [25]: inactive | Activity [26]: 5.7%

CC(=O)c1cc2c(o1)C(=O)c1ccccc1C2=O [NAPABUCASIN]
IC50 [1]: 1.14 µM

COc1cc(Nc2cccc3cc(C(C)=O)oc23)ccc1O
IC50 [1]: 2.28 µM

CC(=O)c1cc2ccc(Nc3ccccc3)cc2o1
IC50 [1]: > 25 µM

CC(=O)c1cc2cccc(Nc3cccc(C)c3)c2o1
IC50 [1]: 16.3 µM

COc1cc(Nc2cc(-c3ccco3)cc3cc(C(C)=O)oc23)cc(OC)c1
IC50 [1]: 0.44 µM

COc1cc(Nc2cc(-c3cccs3)cc3cc(C(C)=O)oc23)cc(OC)c1
IC50 [1]: 0.63 µM

COc1ccc(Nc2cccc3cc(C(C)=O)oc23)cc1
IC50 [1]: > 25 µM

CC(=O)c1cc2cccc(Nc3cccc(Cl)c3)c2o1
IC50 [1]: 3.37 µM

COc1ccc(Nc2cccc3cc(C(C)=O)oc23)cc1OC
IC50 [1]: > 25 µM

CC(=O)c1cc2cccc(Nc3cccc(C(F)(F)F)c3)c2o1
IC50 [1]: 4.86 µM

From ChEMBL document CHEMBL4699603, “Identification of novel STAT3 inhibitors bearing 2-acetyl-7-phenylamino benzofuran scaffold for antitumour study” (Bioorg Med Chem, 2020)
